Values after ≈ are worked out from the molar mass of the structure shown.
Key:
Type in all cases: functional, Salmonella enterica subsp. enterica serovar Typhimurium
Salmonella typhimurium [1] = experiment: Antimicrobial activity against Salmonella enterica serovar Typhimurium CS9 acrAB::Kan with GyrA S83F, D87N, ParC S80I mutation
Procedure, shortened: (§1)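 MICs measured by broth microdilution on the Sensititre automated system and interpreted by CLSI broth microdilution standards. Ciprofloxacin was also tested by agar dilution, widening the range to 0.0075–128 μg/ml. Quality control strains were E. coli ATCC 25922 and 35218, E. faecalis ATCC 29212, S. aureus ATCC 29213 and P. aeruginosa ATCC 27853.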

Salmonella typhimurium [2] = experiment: Antimicrobial activity against Salmonella enterica serovar Typhimurium S21 acrAB::Kan
Procedure, shortened: (§2)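 MICs by automated broth microdilution panels, interpreted to CLSI broth microdilution standards. Ciprofloxacin additionally tested by agar dilution across 0.0075 to 128 μg/ml. Quality control strains: E. coli ATCC 25922 and 35218, Enterococcus faecalis ATCC 29212, S. aureus ATCC 29213, P. aeruginosa ATCC 27853. Test strains are kanamycin-marked deletion mutants of ground-beef isolate S21.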

Salmonella typhimurium [3] = experiment: Antimicrobial activity against Salmonella enterica serovar Typhimurium CHS14 gyrA+ with GyrA D87G mutation; procedure, shortened: as §1
Salmonella typhimurium [4] = experiment: Antimicrobial activity against Salmonella enterica serovar Typhimurium CS1 with GyrA S83F, D87N, ParC S80I mutation; procedure, shortened: as §1
Salmonella typhimurium [5] = experiment: Antimicrobial activity against Salmonella enterica serovar Typhimurium S21-4 tolC::Kan with GyrA S83F, ParC S80I mutation; procedure, shortened: as §1
Salmonella typhimurium [6] = experiment: Antimicrobial activity against Salmonella enterica serovar Typhimurium CHS38 acrAB::Kan with GyrA D87G mutation; procedure, shortened: as §1
Salmonella typhimurium [7] = experiment: Antimicrobial activity against Salmonella enterica serovar Typhimurium S21; procedure, shortened: as §1
Salmonella typhimurium [8] = experiment: Antimicrobial activity against Salmonella enterica serovar Typhimurium CHS38 tolC::Kan with GyrA D87G mutation; procedure, shortened: as §1
Salmonella typhimurium [9] = experiment: Antimicrobial activity against Salmonella enterica serovar Typhimurium S21 tolC::Kan; procedure, shortened: as §2
Salmonella typhimurium [10] = experiment: Antimicrobial activity against Salmonella enterica serovar Typhimurium CHS18 gyrA+ with GyrA S38F mutation; procedure, shortened: as §1
Salmonella typhimurium [11] = experiment: Antimicrobial activity against Salmonella enterica serovar Typhimurium CHS18 with GyrA S38F mutation; procedure, shortened: as §1
Salmonella typhimurium [12] = experiment: Antimicrobial activity against Salmonella enterica serovar Typhimurium CS3 acrAB::Kan with GyrA S83F, D87N, ParC S80I mutation; procedure, shortened: as §1
Salmonella typhimurium [13] = experiment: Antimicrobial activity against Salmonella enterica serovar Typhimurium CHS38 with GyrA D87G mutation; procedure, shortened: as §1
Salmonella typhimurium [14] = experiment: Antimicrobial activity against Salmonella enterica serovar Typhimurium CS9 gyrA+ with GyrA S83F, D87N, ParC S80I mutation; procedure, shortened: as §1
Salmonella typhimurium [15] = experiment: Antimicrobial activity against Salmonella enterica serovar Typhimurium S21-1 gyrA+; procedure, shortened: as §1
Salmonella typhimurium [16] = experiment: Antimicrobial activity against Salmonella enterica serovar Typhimurium CS1 acrAB::Kan with GyrA S83F, D87N, ParC S80I mutation; procedure, shortened: as §1
Salmonella typhimurium [17] = experiment: Antimicrobial activity against Salmonella enterica serovar Typhimurium CS3 tolC::Kan with GyrA S83F, D87N, parC S80I mutation; procedure, shortened: as §1
Salmonella typhimurium [18] = experiment: Antimicrobial activity against Salmonella enterica serovar Typhimurium CHS38 gyrA+ with GyrA D87G mutation; procedure, shortened: as §1
Salmonella typhimurium [19] = experiment: Antimicrobial activity against Salmonella enterica serovar Typhimurium CHS18 tolC::Kan with GyrA S38F mutation; procedure, shortened: as §1
Salmonella typhimurium [20] = experiment: Antimicrobial activity against Salmonella enterica serovar Typhimurium S21 gyrA+; procedure, shortened: as §1
Salmonella typhimurium [21] = experiment: Antimicrobial activity against Salmonella enterica serovar Typhimurium CS9 with GyrA S83F, D87N, ParC S80I mutation; procedure, shortened: as §1
Salmonella typhimurium [22] = experiment: Antimicrobial activity against Salmonella enterica serovar Typhimurium CHS14 tolC::Kan with GyrA D87G mutant; procedure, shortened: as §1
Salmonella typhimurium [23] = experiment: Antimicrobial activity against Salmonella enterica serovar Typhimurium CHS14 with GyrA D87G mutation; procedure, shortened: as §1
Salmonella typhimurium [24] = experiment: Antimicrobial activity against Salmonella enterica serovar Typhimurium CS3 with GyrA S83F, D87N, ParC S80I mutation; procedure, shortened: as §1
Salmonella typhimurium [25] = experiment: Antimicrobial activity against Salmonella enterica serovar Typhimurium CHS18 acrAB::Kan with GyrA S38F mutation; procedure, shortened: as §1
Salmonella typhimurium [26] = experiment: Antimicrobial activity against Salmonella enterica serovar Typhimurium CS1 gyrA+ with GyrA S83F, D87N, ParC S80I mutation; procedure, shortened: as §1
Salmonella typhimurium [27] = experiment: Antimicrobial activity against Salmonella enterica serovar Typhimurium CS3 gyrA+ with GyrA S83F, D87N, ParC S80I mutation; procedure, shortened: as §1
Salmonella typhimurium [28] = experiment: Antimicrobial activity against Salmonella enterica serovar Typhimurium CHS14 acrAB::Kan with GyrA D87G mutation; procedure, shortened: as §1
Salmonella typhimurium [29] = experiment: Antimicrobial activity against Salmonella enterica serovar Typhimurium CS1 tolC::Kan with GyrA S83F, D87N, ParC S80I mutation; procedure, shortened: as §1
Salmonella typhimurium [30] = experiment: Antimicrobial activity against Salmonella enterica serovar Typhimurium CS9 tolC::Kan with GyrA S83F, D87N, ParC S80I mutation; procedure, shortened: as §1
Salmonella typhimurium [31] = experiment: Antimicrobial activity against Salmonella enterica serovar Typhimurium S21-4 acrAB::Kan with GyrA S83F, ParC S80I mutation; procedure, shortened: as §1
Salmonella typhimurium [32] = experiment: Antimicrobial activity against Salmonella enterica serovar Typhimurium S21-2 with GyrA S83F, ParC S80I mutation; procedure, shortened: as §1
Salmonella typhimurium [33] = experiment: Antimicrobial activity against Salmonella enterica serovar Typhimurium S21-1 GyrA S83F mutant; procedure, shortened: as §1
Salmonella typhimurium [34] = experiment: Antimicrobial activity against Salmonella enterica serovar Typhimurium S21-3 gyrA+ with ParC S80I mutation; procedure, shortened: as §1
Salmonella typhimurium [35] = experiment: Antimicrobial activity against Salmonella enterica serovar Typhimurium S21-4 with GyrA S83F, ParC S80I mutation; procedure, shortened: as §1
Salmonella typhimurium [36] = experiment: Antimicrobial activity against Salmonella enterica serovar Typhimurium S21-4 gyrA+ with ParC S80I mutation; procedure, shortened: as §1
Salmonella typhimurium [37] = experiment: Antimicrobial activity against Salmonella enterica serovar Typhimurium S21-2 gyrA+ with ParC S80I mutation; procedure, shortened: as §1
Salmonella typhimurium [38] = experiment: Antimicrobial activity against Salmonella enterica serovar Typhimurium S21-3 with GyrA S83F, ParC S80I mutation; procedure, shortened: as §1

SMILES | MIC (Salmonella typhimurium [1]) [µg/mL] | MIC (Salmonella typhimurium [2]) [µg/mL] | MIC (Salmonella typhimurium [3]) [µg/mL] | MIC (Salmonella typhimurium [4]) [µg/mL] | MIC (Salmonella typhimurium [6]) [µg/mL] | MIC (Salmonella typhimurium [7]) [µg/mL] | MIC (Salmonella typhimurium [8]) [µg/mL] | MIC (Salmonella typhimurium [9]) [µg/mL] | MIC (Salmonella typhimurium [10]) [µg/mL] | MIC (Salmonella typhimurium [11]) [µg/mL] | MIC (Salmonella typhimurium [12]) [µg/mL] | MIC (Salmonella typhimurium [13]) [µg/mL] | MIC (Salmonella typhimurium [14]) [µg/mL] | MIC (Salmonella typhimurium [15]) [µg/mL] | MIC (Salmonella typhimurium [16]) [µg/mL] | MIC (Salmonella typhimurium [17]) [µg/mL] | MIC (Salmonella typhimurium [18]) [µg/mL] | MIC (Salmonella typhimurium [19]) [µg/mL] | MIC (Salmonella typhimurium [20]) [µg/mL] | MIC (Salmonella typhimurium [21]) [µg/mL] | also measured
O=C(N[C@H](CO)[C@H](O)c1ccc([N+](=O)[O-])cc1)C(Cl)Cl [CHLORAMPHENICOL] | > 32 | < 2 | 8 (≈ 24.8 µM) | > 32 | 4 (≈ 12.4 µM) | 8 (≈ 24.8 µM) | 4 (≈ 12.4 µM) | < 2 | 4 (≈ 12.4 µM) | 8 (≈ 24.8 µM) | > 32 | 32 (≈ 99 µM) | > 32 | > 32 | > 32 | > 32 | 32 (≈ 99 µM) | 2 (≈ 6.19 µM) | 8 (≈ 24.8 µM) | > 32 | MIC (Salmonella typhimurium [5]): 32 µg/mL (≈ 99 µM); MIC (Salmonella typhimurium [22]): < 2 µg/mL; MIC (Salmonella typhimurium [23]): 8 µg/mL (≈ 24.8 µM); MIC (Salmonella typhimurium [24]): > 32 µg/mL; MIC (Salmonella typhimurium [25]): 2 µg/mL (≈ 6.19 µM); MIC (Salmonella typhimurium [26]): > 32 µg/mL; MIC (Salmonella typhimurium [27]): > 32 µg/mL; MIC (Salmonella typhimurium [28]): < 2 µg/mL; MIC (Salmonella typhimurium [29]): > 32 µg/mL; MIC (Salmonella typhimurium [30]): > 32 µg/mL
NC[C@H]1O[C@H](O[C@H]2[C@H](O)[C@@H](O[C@H]3O[C@H](CO)[C@@H](O)[C@H](N)[C@H]3O)[C@H](N)C[C@@H]2N)[C@H](O)[C@@H](O)[C@@H]1O [KANAMYCIN] | > 64 | > 64 | > 64 | < 8 | > 64 | < 8 | > 64 | > 64 | > 64 | 8 (≈ 16.5 µM) | > 64 | 8 (≈ 16.5 µM) | > 64 | < 8 | > 64 | > 64 | > 64 | > 64 | < 8 | < 8 | MIC (Salmonella typhimurium [31]): > 64 µg/mL; MIC (Salmonella typhimurium [22]): > 64 µg/mL; MIC (Salmonella typhimurium [23]): < 8 µg/mL; MIC (Salmonella typhimurium [24]): < 8 µg/mL; MIC (Salmonella typhimurium [25]): > 64 µg/mL; MIC (Salmonella typhimurium [26]): > 64 µg/mL; MIC (Salmonella typhimurium [27]): > 64 µg/mL; MIC (Salmonella typhimurium [28]): > 64 µg/mL; MIC (Salmonella typhimurium [29]): > 64 µg/mL; MIC (Salmonella typhimurium [30]): > 64 µg/mL
CN(C)[C@@H]1C(O)=C(C(N)=O)C(=O)[C@@]2(O)C(O)=C3C(=O)c4c(O)cccc4[C@@](C)(O)[C@H]3C[C@@H]12 [TETRACYCLINE] | > 32 | < 4 | > 32 | > 32 | 16 (≈ 36 µM) | < 4 | 16 (≈ 36 µM) | < 4 | 4 (≈ 9 µM) | 4 (≈ 9 µM) | > 32 | 32 (≈ 72 µM) | > 32 | 32 (≈ 72 µM) | > 32 | 32 (≈ 72 µM) | 32 (≈ 72 µM) | 4 (≈ 9 µM) | < 4 | > 32 | MIC (Salmonella typhimurium [5]): 8 µg/mL (≈ 18 µM); MIC (Salmonella typhimurium [32]): > 32 µg/mL; MIC (Salmonella typhimurium [33]): 32 µg/mL (≈ 72 µM); MIC (Salmonella typhimurium [34]): > 32 µg/mL; MIC (Salmonella typhimurium [35]): > 32 µg/mL; MIC (Salmonella typhimurium [36]): > 32 µg/mL; MIC (Salmonella typhimurium [37]): > 32 µg/mL; MIC (Salmonella typhimurium [38]): > 32 µg/mL; MIC (Salmonella typhimurium [22]): > 32 µg/mL; MIC (Salmonella typhimurium [23]): > 32 µg/mL; MIC (Salmonella typhimurium [24]): > 32 µg/mL; MIC (Salmonella typhimurium [25]): 4 µg/mL (≈ 9 µM); MIC (Salmonella typhimurium [26]): > 32 µg/mL; MIC (Salmonella typhimurium [27]): > 32 µg/mL; MIC (Salmonella typhimurium [28]): > 32 µg/mL; MIC (Salmonella typhimurium [29]): 32 µg/mL (≈ 72 µM); MIC (Salmonella typhimurium [30]): 32 µg/mL (≈ 72 µM)
